Sampled rows, rich in hits. Any-hit rate of the full collection: about 2.5%.
MC4R ag barr: activates human MC4R beta-arrestin recruitment | P32245 | U2OS MC4R beta-arrestin complementation, luminescence; percent of melanotan II response, DMSO zero | activation, % at 8.9 µM | actives 0.98% (n = 360,000) | AID 540308;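 active = activation above a per-plate cutoff, the mean activation of sample wells on that plate plus 3 SD, cut at about 8% in these data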
Target sequence (P32245 whole entry, looked up): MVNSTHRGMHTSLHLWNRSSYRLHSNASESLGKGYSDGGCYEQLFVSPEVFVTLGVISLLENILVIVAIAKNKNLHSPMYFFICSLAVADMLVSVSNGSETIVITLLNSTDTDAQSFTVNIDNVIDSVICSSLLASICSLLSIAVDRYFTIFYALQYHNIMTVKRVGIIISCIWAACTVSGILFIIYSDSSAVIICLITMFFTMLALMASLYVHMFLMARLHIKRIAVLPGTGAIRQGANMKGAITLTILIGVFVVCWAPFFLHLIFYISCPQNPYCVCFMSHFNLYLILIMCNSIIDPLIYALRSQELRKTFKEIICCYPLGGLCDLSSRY
MC4R antagonist: antagonists of human melanocortin 4 receptor (MC4R). P32245. MC4R-expressing cells, MTII-stimulated cAMP, LANCE TR-FRET. inhibition, % at 6.5 µM. actives 0.48% (n = 360,000). AID 540295;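 active = inhibition above its plate's cutoff, the mean of tested wells on that plate plus 3 SD, cut at about 29% in these data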;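 also: 0% = Melanotan II alone and 100% = Melanotan II plus saturating MCL0020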
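Assay system: U2OS-MC4R stable cell line; Also added: Melanotan II; Technique: Eu-cAMP/anti-cAMP TR-FRET, emission 671 nm; Times: 30-min compound, 1-h challenge, 1-h detection, room temperature.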
NALP1 yeast inh: inhibitors of NALP1 inflammasome in yeast. S. cerevisiae NALP1/ASC/caspase-1 growth, X-gal OD620, 72 h. inhibition, % at 10 µM. actives 0.61% (n = 280,000). AID 2071; in the data active = inhibition mostly above about 24%, no sharp cut-off; inactive = mostly below about 32%
Bfl-1 A1 inh: inhibitors of the anti-apoptotic protein A1, read as caspase activation; actives 0.066% (n = 330,000); MEF A1-2A-BIM cells, Caspase-Glo 3/7 luminescence, 3 h; percent of clofoctol response, vehicle zero; caspase activation, % (concentration not given with the values);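 active = over half of replicate activation scores above 10%, or exactly half above 10 with the replicate mean above 10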
NALP3 yeast inh: inhibitors of NALP3 inflammasome in yeast; Yeast reconstituted NLRP3/ASC/caspase-1, beta-gal luminescence, 24 h; inhibition, % at 10 µM; actives 0.39% (n = 330,000); AID 2825;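 active = inhibition of 50% or more; inactive = inhibition below 50%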;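 also: plate controls were induced DMSO wells for no effect and uninduced yeast grown without galactose for full effect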
Tb MetRS inh: blocks T. brucei methionyl-tRNA synthetase activity; purified T. brucei MetRS, ATP depletion, Kinase-Glo luminescence; inhibition, % at 11.9 µM; actives 0.4% (n = 360,000); AID 624268;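 active = inhibition above a per-plate cutoff of the control wells' mean inhibition plus 3 SD, cut at about 5.5% in these data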;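 also: 0% = DMSO wells median and 100% = median of wells with control inhibitor compound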
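Material – parasite MetRS enzyme · Medium – HEPES-MgCl2-KCl buffer plus DTT, spermine, BSA, pyrophosphatase · Reagent – ATP, methionine and E. coli bulk tRNA substrates · Times – 15 min enzyme-compound preincubation, 2 h reaction, 10 min detection, 25 °C · Measured by – luminescence of leftover ATP · Evaluation – percent inhibition relative to median high and low control wells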
U2OS cAMP counter: nonselective cAMP signaling inhibitor, MC4R antagonist counter-screen; shares compounds with MC4R antagonist; parental U2OS, forskolin cAMP, LANCE TR-FRET; inhibition, % at 6.5 µM; actives 26% (n = 1,600); AID 602193;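 active = mean inhibition over triplicates above the low-control well mean plus 3 SD, set per campaign, cut at about 13% in these data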;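 also: signal is single emission at 671 nm which falls as cellular cAMP rises; 0% = forskolin-stimulated wells and 100% = buffer without forskolin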
MC4R antag conf: human MC4R cAMP antagonism confirmation | actives 27% (n = 1,600) | AID 602195 | shares compounds with MC4R antagonist | MC4R-expressing cells, MTII-stimulated cAMP, TR-FRET | inhibition, % at 6.5 µM; in the data active = inhibition above about 29%;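 also: 0% = agonist stimulated wells alone and 100% = agonist stimulated wells plus saturating reference antagonist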
The depositor's hits bear a star; / = not tested or not shown; + = active, no number.

SMILES	MC4R ag barr	MC4R antagonist	NALP1 yeast inh	Bfl-1 A1 inh	NALP3 yeast inh	Tb MetRS inh	U2OS cAMP counter	MC4R antag conf
O=C(COC(=O)/C=C/c1ccccc1[N+](=O)[O-])NCc1ccco1	-1	5	/	0	6	0	/	/
COC(=O)[C@H](CC(C)C)NC(=O)N1CCC(C)CC1	-1	33*	6	0	11	0	5	4
O=C(NC(=S)NCCCN1CCOCC1)c1ccco1	1	29*	21	0	9	0	2	-15
CC1CCC(NC(=O)c2cccn2C)CC1 (centres undefined)	1	2	/	/	/	0	/	/
Cc1ccc(OCC(=O)NNC(=O)C2CCN(c3nc(C)cc(C)n3)CC2)cc1	1	29*	10	0	-6	0	-4	-20
Cc1ccccc1-c1n[nH]c(=S)o1	-2	42*	5	-1	19	-1	25*	47*
COc1ccc(CCCNC(=O)C2(C)Cc3c(-c4ccc(NC(C)=O)cc4)ccnc3O2)cc1 (centres undefined)	2	34*	/	/	/	0	3	3
CCC(=O)c1c[nH]c(C(=O)NCc2ccccc2OC)c1	-3	13	14	0	9	1	/	/
CC(=O)c1c(O)c(C)c(O)c2c1OC1=CC(=O)/C(=C(/C)N)C(=O)C12C (centres undefined)	1	36*	/	/	/	0	5	26
CCCOc1ccc(/C(O)=C2\C(=O)C(=O)N(c3ccccn3)C2c2ccccc2F)cc1C (centres undefined)	3	42*	14	0	26	-1	33*	20
NS(=O)(=O)c1ccc(Sc2ccc3c(c2)CCC3)nc1	1	5	6	0	-6	0	/	/
Cc1cc(SCCC(=O)O)nc2ccccc12	2	6	1	1	18	-1	/	/
O=C(/C=C/C(Cl)(Cl)Cl)Nc1ccc(Cl)cc1	3	1	/	/	/	0	/	/
CCOC(=O)CSc1nnc(-c2ccc(S(=O)(=O)NCc3cccs3)cc2)o1	4	39*	/	0	2	-1	15*	42*
CCOCCCNC(=O)c1cc(-c2ccc(Br)s2)nc2ccccc12	-1	37*	12	0	24	0	33*	63*
Cc1cc(C)n2nc(C(=O)NNC(=O)c3ccc(Cl)cc3)nc2n1	-1	36*	/	0	4	-1	0	3
CCN(C[C@H]1N[C@@](CC)(C(=O)OC)[C@H]2C(=O)N(Cc3ccccc3)C(=O)[C@@H]12)C(=O)c1ccc(C(C)(C)C)cc1	-2	41*	/	/	4	-1	-2	21
CC1(C(=O)NCc2ccccc2)CN(S(C)(=O)=O)CC(=O)N1C1CCN(Cc2ccccc2)CC1 (centres undefined)	/	/	/	/	/	-1	/	/
CCCOc1ccc(C(=O)c2ccccc2C(=O)O)cc1OCCC	2	7	-5	0	5	-1	/	/
CC(=O)Oc1ccc2nc(-c3ccco3)oc(=O)c2c1	0	34*	-8	-3	20	0	13	39*
Cc1ccc(Sc2ccc(NC(=O)c3ccc(S(C)(=O)=O)cc3Cl)cc2)cc1	7	108*	8	-1	16	0	125*	+
O=C(Nc1ccc(F)cc1)c1cc(-c2ccccn2)nc2c(Cl)cccc12	1	30*	24	0	11	0	35*	42*
C=CC[C@@H](CC(=O)N(CCO)Cc1ccccc1)C(=O)NC[C@H](OC(=O)[C@@H](CC=C)Cc1ccc(F)cc1)c1ccccc1	2	35*	/	-2	7	0	0	0
Cc1c(Br)c([N+](=O)[O-])nn1CC(=O)N1CCc2ccccc21	0	30*	15	0	16	0	-1	4
Clc1ccc(OCCn2ccnc2)c(Cl)c1	-1	3	-3	0	16	-1	/	/
SMILES	MC4R ag barr	MC4R antagonist	NALP1 yeast inh	Bfl-1 A1 inh	NALP3 yeast inh	Tb MetRS inh	U2OS cAMP counter	MC4R antag conf
CC(=O)Nc1cccc(NC(=O)CSc2ncc(C(=O)Nc3ccccc3)c(=O)n2C)c1	-4	30*	/	-7	18	0	0	20
COc1cc2nc(N(CCCN(C)C)C(=O)c3ccc(S(=O)(=O)N4CCc5ccccc5C4)cc3)sc2cc1OC	-2	-3	/	0	4	0	/	/
O=C(CNC(=O)c1ccc(Oc2ccccc2)cc1)OC1CCCCC1=O (centres undefined)	-2	34*	-12	1	20	0	12	24
COc1ccc(C(=O)OCC(=O)c2c[nH]c3ccccc23)c(OC)c1	-1	-7	/	-4	2	0	/	/
Cc1c(CCOC(=O)c2ccccc2)sc[n+]1CC(=O)c1ccc(Br)cc1	1	13	8	0	10	0	/	/
O=C(Nc1cccc([N+](=O)[O-])c1)c1ccccc1	3	2	31	-2	26	0	/	/
O=C1OC(c2ccccc2)=NC12CC2c1ccc(Cl)cc1 (centres undefined)	-1	29*	6	0	25	0	0	4
CCCCSc1nnc(-c2c[nH]c3ccccc23)n1C	1	-1	4	0	13	2	/	/
COCCNC(=O)c1cnn2c1NC(c1ccco1)CC2C(F)(F)F (centres undefined)	0	2	-63	0	13	-1	/	/
CCCCn1c(N)c(N(CCOC)C(=O)COC(=O)CCOc2ccc(C)cc2)c(=O)[nH]c1=O	0	3	/	0	3	0	/	/
Cc1cc(C)c(/C=N/n2c(C)cc(C)c(C#N)c2=O)c(C)c1	0	29*	35	-1	21	0	-1	-8
CCC(C)NC(=O)C1CCN(S(=O)(=O)c2cccs2)CC1 (centres undefined)	0	-7	-6	0	1	0	/	/
CC1=C(C(=O)N(C)C)CC(CC(=O)NCCc2ccccn2)C(=O)N1Cc1ccccc1 (centres undefined)	2	13	/	/	/	-2	/	/
O=C(Nc1cccc(S(=O)(=O)NC2=NCCC2)c1)c1cnc(Cl)c(Cl)c1	-4	28	/	-1	-4	0	/	/
C=CC[C@H]1C(C(=O)OCC)=CC[C@@H](c2ccccc2)N1S(=O)(=O)c1ccc(C)cc1	/	/	/	/	/	0	/	/
